Among the data in PubChem BioAssay AID743257 (The Scripps Research Institute Molecular Screening Center, 2014) are inhibition values, retold here.

Among all 2,900 compounds or so, about 1,900 (66%) were called active. The set was probably picked from earlier hits. These entries were drawn from the full list. Values without a mark were called inactive.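 Rule for the calls: active = mean inhibition across replicates above the hit cutoff set in the primary screen (cut at about 8.5% in these data); inactive = the rest.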

Disintegrin and metalloproteinase domain-containing protein 17 (Homo sapiens), sequence (P78536 215-824 limits assumed): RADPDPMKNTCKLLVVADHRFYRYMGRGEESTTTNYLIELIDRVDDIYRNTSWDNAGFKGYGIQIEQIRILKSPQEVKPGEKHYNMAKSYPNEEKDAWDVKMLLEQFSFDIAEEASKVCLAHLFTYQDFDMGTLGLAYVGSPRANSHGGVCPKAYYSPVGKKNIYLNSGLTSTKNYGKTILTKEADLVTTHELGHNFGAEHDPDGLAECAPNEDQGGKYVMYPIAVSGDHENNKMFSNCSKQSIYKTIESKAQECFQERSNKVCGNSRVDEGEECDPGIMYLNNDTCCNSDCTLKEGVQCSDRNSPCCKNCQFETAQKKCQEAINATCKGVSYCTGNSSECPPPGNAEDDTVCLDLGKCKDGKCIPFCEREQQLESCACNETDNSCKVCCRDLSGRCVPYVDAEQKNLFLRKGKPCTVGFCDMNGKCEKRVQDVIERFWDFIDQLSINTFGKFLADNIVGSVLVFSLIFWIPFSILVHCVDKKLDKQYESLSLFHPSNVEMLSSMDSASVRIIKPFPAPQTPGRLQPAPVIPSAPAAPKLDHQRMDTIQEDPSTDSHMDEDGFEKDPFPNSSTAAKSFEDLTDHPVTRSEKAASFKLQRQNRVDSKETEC

The assay addresses Disintegrin and metalloproteinase domain-containing protein 17 (Homo sapiens) (UniProt P78536). The assay can be described thus: ADAM17 inhibitors, hit retest, confirmation, biochemical, QFRET peptide cleavage (AID 743257).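 Note: 0% = DMSO wells and 100% = marimastat wells.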 The following applies: recombinant ADAM17, EDANS/DABCYL QFRET peptide cleavage; at 6.95 µM; stronger effect = higher value. The essentials: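 Assay system: human ADAM17 protease with quenched FRET peptide substrate / Buffer or medium: 50 mM HEPES buffer, pH 7.5, with 0.01% Brij / Schedule: 30 min preincubation, 3 h reaction / Technique: fluorescence at ex 359 nm, em 460 nm / Read-out: percent inhibition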
`CC(C)(C)N1C(=O)[C@H]2[C@@H](c3ccc(Br)cc3)N3C(=O)N(c4cccc(Cl)c4)C(=O)[C@@]3(C)[C@H]2C1=O`: the inhibition is 12.8% (active).

As for `Cc1ccc(-c2n[nH]c(=S)n2/N=C/c2cc3c(cc2[N+](=O)[O-])OCO3)cc1`, the inhibition was 4.12%. The result for `CN(C(=O)c1cccc(NC(=O)Cc2cccc([N+](=O)[O-])c2)c1)C1CCCCC1` reads 8.38%; that for `Cc1ccc(C(=O)Nc2ccc(C)c(S(=O)(=O)N(C)C)c2)s1`, 10.8% (active). The result for `CCOC(=O)c1cccc(NC(=O)CN(C)S(=O)(=O)c2ccc(-c3cocn3)s2)c1` reads 6.09%. The value for `O=C(NCc1ccccc1)C1=C[C@@H](c2ccc(C(F)(F)F)cc2)C[C@@H](OCc2ccc(CO)cc2)O1` was 21.4% (active); that for `COc1ccc(S(=O)(=O)N2CCN(C(C)C(=O)Nc3ccc(C(C)C)cc3)CC2)cc1` (centres undefined) was 10.8% (active); that for `CC(=O)Nc1ccc(S(=O)(=O)Oc2ccc(Br)cc2C(=S)N2CCOCC2)cc1` was 9.82% (active).

Regarding `Clc1ccc(C(Cn2ccnc2)OCc2ccsc2Cl)c(Cl)c1` (centres undefined), the inhibition is 9.7% (active). Consider `Cc1ccc(OCc2nnc(SC/C=C/c3ccccc3)n2Cc2ccco2)cc1`, for which the inhibition is 12.5% (active). Regarding `COc1cc(NC(=O)CCS(=O)(=O)c2ccc3c(c2)oc(=O)n3C)cc(OC)c1`, the inhibition is 6.47%. The result for `O=C1NC(=O)C(c2ccc(Cl)cc2)N1` (centres undefined) reads 13.7% (active); that for `Cc1cc(C)cc(NS(=O)(=O)c2ccc(Oc3ncc(C(F)(F)F)cc3Cl)cc2)c1`, 20.1% (active). The result for `N#C/C(=C/c1ccc(N2CCCCC2)o1)C(=O)NCCc1c[nH]c2ccccc12` reads 10.2% (active). The result for `COCCNC(=O)C(c1ccc(C)o1)N(Cc1ccccc1)C(=O)Cn1nnc2ccccc21` (centres undefined) reads 1.74%; that for `COC(C(=O)Nc1ccc(S(=O)(=O)Nc2ccc(C)c(C)c2)cc1)c1ccccc1` (centres undefined), 13.7% (active); that for `NNC(=O)C1CCCn2c1nc1sc3c(c1c2=O)CCCC3` (centres undefined), 1.06%. For the compound `O=C(COc1ccc(Cl)cc1)N1CCN(c2cccc(C(F)(F)F)c2)CC1`, the inhibition is 9.24% (active). The result for `CCOc1ccccc1C1CC(c2cccc(NS(C)(=O)=O)c2)=NN1C(=O)c1ccccc1` (centres undefined) reads 3.69%; that for `COc1ccc(CC(=O)c2ccc(O)cc2O)cc1OC`, 1.45%; that for `Cc1ccc(C)c(NC(=S)NNC(=S)Nc2ccc(C(C)C)cc2)c1`, 17.9% (active). Consider `COc1cccc(/C=N/NC(=O)c2cccc([N+](=O)[O-])c2)c1OS(=O)(=O)c1ccc(C)cc1`, for which the inhibition is 13.8% (active).

Regarding `COc1ccc(C(=O)NN2C(=O)C3C(c4ccccc4)C=CC(c4ccccc4)C3C2=O)cc1` (centres undefined), the inhibition is 14% (active).

As to `O=C(CSc1nc(Nc2ccccc2)nc(N2CCOCC2)n1)Nc1cc(Cl)ccc1O`, the inhibition is 18.7% (active).

Turning to `O=C(C[C@H]1C(=O)N(c2ccc(F)c(F)c2)C[C@@H]1Cc1ccccc1)Nc1ccccc1`, the inhibition was 14.1% (active). The result for `CCN1C(=O)C(CC(=O)Nc2cc(C)ccc2C)SC1=Nc1ccc(S(N)(=O)=O)cc1` (centres undefined) reads 7.07%; that for `Cc1ccc(S(=O)(=O)NCCSc2ccccc2)cc1[N+](=O)[O-]`, 7.81%; that for `COc1ccc(S(=O)(=O)Nc2ccc(O)c(Sc3nc4ccccc4s3)c2)cc1`, 10.7% (active). The result for `CC(C)(C)c1ccc(S(=O)(=O)NCC2CCN(C(=O)C(=O)c3cc4ccccc4o3)CC2)cc1` reads 15.1% (active); that for `O=C(Cc1ncc(C(F)(F)F)cc1Cl)Nc1cccc(Br)c1`, 5.32%. The value for `CC(C)Oc1cc(F)ccc1-c1cc(C(=O)Nc2cccc(Cl)c2)[nH]n1` was 14.6% (active); that for `Cc1sc2nc(SCC(=O)c3ccc(O)c(O)c3)n(Cc3ccco3)c(=O)c2c1C` was 12.6% (active); that for `Cn1nc(C(F)(F)F)c(C(=O)Nc2cccc(C(F)(F)F)c2)c1SCc1ccc(Cl)cc1` was 19.4% (active).

For `CCCCCC(=O)N1C[C@H](O)[C@@H](n2cc(COC(=O)c3ccccc3)nn2)C[C@@H]1c1ccc(C)cc1`, the inhibition was 13.5% (active). The result for `COC(=O)c1c(C)[nH]c(C(=O)/C=C/c2ccc(Cl)cc2)c1C` reads -5.64%; that for `CC1(Cc2cccc(C#N)c2)C(=O)Nc2ccc(-c3cccc(C(F)(F)F)c3)cc21` (centres undefined), 16.4% (active); that for `Cc1cc(NC(=O)CN2C(=O)NC(CC(C)C)C2=O)no1` (centres undefined), 15.1% (active). The value for `COc1ccc(C(=O)Nc2ccc(C3(C#N)CCCC3)cc2)cc1OC` was -0.86%.

`CCOc1ccc(OCC)c(-c2c(=O)n(OCc3ccc(Cl)cc3)c3ccccc3[n+]2[O-])c1`: the inhibition was 2.59%. Turning to `C[C@@H]1CN([C@H](C)CO)C(=O)c2cc(-c3ccc(F)cc3)cnc2O[C@H]1CN(C)C(=O)c1ccc(F)cc1`, the inhibition is 8.52%. The value for `CN(C)S(=O)(=O)c1cccc(NC(=O)COC(=O)C2(c3ccccc3F)CCCC2)c1` was 14.1% (active); that for `CCn1c(Cc2cccs2)nnc1SCC(=O)c1ccc(C)cc1` was 2.25%; that for `COc1ccc(CN(C)C(=O)CC(c2ccccc2)c2ccccc2)cc1` was 5.73%. Consider `C=CCC[C@@H](Cc1ccc(F)cc1)C(=O)OC[C@H](Cc1c[nH]c2ccccc12)NC(=O)[C@@H](CC=C)CC(=O)N(CCO)Cc1ccccc1`, for which the inhibition was 16.9% (active). The value for `CC(C)N(C(=O)[C@H]1C[C@H](CC(=O)NC(C)(C)C)C(=O)N2CCc3c([nH]c4ccc(Cl)cc34)[C@]12C)C(C)C` was 8.88% (active). `S=C(NCc1ccc(Cl)cc1)NC12CC3CC(CC(C3)C1)C2`: the inhibition was 11.1% (active). As for `COc1ccc(CC(N)c2csc(NC(=O)NC(c3ccccc3)c3ccccc3)n2)cc1` (centres undefined), the inhibition was 3.55%. The result for `CCCN(CC(=O)NC(=O)NC1CCCCC1)CC(=O)Nc1cc(Cl)ccc1Cl` reads 17.5% (active). The result for `O=C1/C(=C\c2ccsc2)NC(=S)N1c1ccccc1` reads 8.92% (active); that for `COc1cccc(NC(=O)C2C(c3ccccc3)C2(Cl)Cl)c1` (centres undefined), 19.5% (active); that for `Cn1c(=O)c2c(nc(N/N=C/c3cccs3)n2Cc2ccc(Br)cc2)n(C)c1=O`, -12%. As for `C=CC(COCc1ccccc1)N(CC(=O)OC)S(=O)(=O)c1cc(Br)ccc1OC` (centres undefined), the inhibition is 10.1% (active). The value for `FC(F)(F)Oc1ccccc1C(c1nnnn1C1CCCCC1)N1CCN(C/C=C/c2ccccc2)CC1` (centres undefined) was 10.2% (active). The value for `COc1ccc(-c2ccc(CN3C(CC(C)C)C(=O)N(Cc4cn(CC5CCCCC5)nn4)CCS3(=O)=O)cc2)cc1` (centres undefined) was 13.1% (active); that for `COc1cc(/C=N/n2c(C)n[nH]c2=S)ccc1OCc1ccccc1` was 0.43%; that for `Cc1nnc(SCC(=O)Nn2cnnc2)s1` was 1%.

`CS(=O)(=O)Nc1cccc(C2=NN(S(=O)(=O)c3ccccc3)C(c3cccs3)C2)c1` (centres undefined): the inhibition was 6.85%. The value for `O=C(COC(=O)CCCSc1nc2ccccc2[nH]1)Nc1ccc(Oc2ccccc2)cc1` was 21.9% (active); that for `O=C(CSc1nc(-c2ccccc2)cs1)Nc1cccc([N+](=O)[O-])c1` was 14.6% (active); that for `COc1ccc(C(N)c2csc(NC(=O)Nc3cccc(C(F)(F)F)c3)n2)cc1` (centres undefined) was 6.58%.

Turning to `CC(=O)Nc1ccc(S(=O)(=O)N2CCN(CCCOc3cc(C)ccc3C)CC2)cc1`, the inhibition was 9.43% (active). In the case of `O=C(Nc1ccc(C(=O)NCc2ccccc2Cl)cc1)C1=CSCCO1`, the inhibition was 4.43%.

With `Cc1onc(C(=O)NN)c1-c1csc(COc2ccccc2)n1`, the inhibition was 3.32%. As for `Cc1ccc(-n2c(COc3ccccc3)nnc2SCC(=O)Nc2ccc3c(c2)OCCO3)cc1`, the inhibition was 15.9% (active). The value for `O=C(CN1CCN(c2nc(-c3ccccc3)cs2)CC1)NCc1ccc2c(c1)OCO2` was 12.5% (active); that for `NS(=O)(=O)c1ccc(NC(=O)COC(=O)C2(c3ccc(F)cc3)CCCC2)cc1` was 14.4% (active); that for `COc1ccc([C@@H]2[C@@H]3C(=O)N(C(C)(C)C)C(=O)[C@@H]3[C@]3(Cc4ccccc4)C(=O)N(c4cccc(Br)c4)C(=O)N23)cc1` was 14.3% (active). The result for `C#CCN(C[C@H]1[C@H](OC(=O)NC2CCCC2)[C@H](OC(=O)NC2CCCC2)C[C@H]2C(=O)N(c3ccccc3)C(=O)[C@@H]12)S(=O)(=O)c1ccc(C)cc1` reads 8.59%; that for `O=C(Cc1ccc(Cl)c(Cl)c1)Nc1ccc(SC(F)F)cc1`, 25.1% (active); that for `COc1ccccc1C(=O)NCC(=O)OCC(=O)NNC(=O)c1ccc(Br)cc1`, 3.39%. The result for `CC1(C)C=Cc2c(ccc3c2OC[C@@H](c2ccc(O)cc2O)C3)O1` reads 12.3% (active); that for `O=C(Nn1c(SCc2ccc([N+](=O)[O-])cc2)nc2ccccc2c1=O)c1ccc(F)cc1`, 16.4% (active).

With `COc1ccc(Cl)cc1NC(=O)COC(=O)C(CC(C)C)N1C(=O)C2CC=CCC2C1=O` (centres undefined), the inhibition is 9.46% (active). The result for `O=C(c1ccccc1)N1CCN(c2ccc([N+](=O)[O-])c(NCc3ccco3)c2)CC1` reads 9.37% (active); that for `Cc1cc(C)cc(NC(=S)NCCc2c[nH]c3ccccc23)c1`, 8.25%; that for `CCOc1ccccc1CNS(=O)(=O)c1cc(-c2cc(C)no2)ccc1C`, 3.8%. As for `Cc1ccc(OCCOCCOc2ccc(Br)cc2/C=N\NC(=O)c2ccncc2)cc1`, the inhibition was 16.2% (active). The value for `COc1ccc(C(=O)C2CCCN(S(=O)(=O)c3cccc(C)c3)C2)c(C)c1` (centres undefined) was 6.46%. As for `O=C(COC(=O)c1ccccc1)Nc1ccccc1Sc1ccccc1`, the inhibition was 10.7% (active). The value for `CCCn1nc(C(=O)NNC(=O)CSCC(=O)Nc2cc(C)on2)c2ccccc2c1=O` was 0.67%. The result for `O=C(CSCc1ccc(Br)cc1)Nc1ccc(S(=O)(=O)N2CCCCCC2)cc1` reads 12.6% (active); that for `Cc1ccc(/C=N/NC(=O)CSc2nc3ccccc3o2)cc1`, 6%; that for `CC[C@@]12C(=O)N(c3ccccc3)C(=O)N1[C@H](c1ccc(Br)cc1)[C@@H]1C(=O)N(C(C)(C)C)C(=O)[C@@H]12`, 2.65%. The result for `C=C(C)COc1ccc(-c2n[nH]c(C)c2-c2ccccc2)c(O)c1` reads 20.8% (active).

For orientation: inhibition means the relative decrease from the control value, in per cent.
